The test system of one experiment is StaC-10x. The experiment can be described thus: Isothermal titration calorimetry, FAD binding to StaC-10x. Particulars: StaC-10x versus RebC. Summed up:
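It was used as isolated at ~33% FAD occupancy, because on-column KBr/urea stripping left the protein non-elutable. Concentration by BioRad protein assay against BSA standard. FAD titrated by ITC, two runs. Single-site Kb converted to an approximate Kd.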

The next experiment deals with T1, StaC (Streptomyces sp. TP-A0274, UniProt A3KBE8).
T1 sequence (A3KBE8 1-545): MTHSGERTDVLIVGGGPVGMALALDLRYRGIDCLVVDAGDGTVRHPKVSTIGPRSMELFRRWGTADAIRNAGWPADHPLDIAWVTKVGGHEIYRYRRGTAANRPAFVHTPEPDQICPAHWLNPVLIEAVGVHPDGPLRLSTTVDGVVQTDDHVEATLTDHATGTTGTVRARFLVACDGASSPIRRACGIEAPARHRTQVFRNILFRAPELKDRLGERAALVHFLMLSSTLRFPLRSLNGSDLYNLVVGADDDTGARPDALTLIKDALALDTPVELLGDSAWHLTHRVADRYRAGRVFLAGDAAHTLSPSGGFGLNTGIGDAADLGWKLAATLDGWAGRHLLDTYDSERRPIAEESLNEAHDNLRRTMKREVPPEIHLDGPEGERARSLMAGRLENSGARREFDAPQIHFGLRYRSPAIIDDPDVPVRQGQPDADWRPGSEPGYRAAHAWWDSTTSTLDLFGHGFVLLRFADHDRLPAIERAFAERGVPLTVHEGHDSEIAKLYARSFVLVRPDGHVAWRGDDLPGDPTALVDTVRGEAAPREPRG
The experiment can be described thus: Isothermal titration calorimetry of FAD with FAD-free. The format is binding. The gist of the method:
(§1)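 Recombinant His-tagged protein was expressed in Rosetta 2 (DE3) pLysS E. coli without added riboflavin (0.1 mM IPTG, 21°C, ~20 h). It was Ni(II)-affinity purified and gel-filtered on Superdex-200. The protein isolates free of FAD, so no stripping step was used. Concentration by A280 using theoretical extinction coefficient. FAD titrated by MicroCal ITC, at least triplicate runs. Single-site Kb converted to Kd.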
A general note: In ITC the heat of successive injections is recorded.

The target in the next experiment is RebC-10x (Lentzea aerocolonigenes, UniProt Q8KI25, A231S/E36D/F216V/G48S/Q117A/Q37A/R239N/R46K/T241V/T38G). The experiment can be described thus: Isothermal titration calorimetry of FAD with FAD-free. The class given is binding.
The next experiment deals with T2, InkE (Nonomuraea longicatena, UniProt Q27IF2).
T2 sequence (Q27IF2 1-525): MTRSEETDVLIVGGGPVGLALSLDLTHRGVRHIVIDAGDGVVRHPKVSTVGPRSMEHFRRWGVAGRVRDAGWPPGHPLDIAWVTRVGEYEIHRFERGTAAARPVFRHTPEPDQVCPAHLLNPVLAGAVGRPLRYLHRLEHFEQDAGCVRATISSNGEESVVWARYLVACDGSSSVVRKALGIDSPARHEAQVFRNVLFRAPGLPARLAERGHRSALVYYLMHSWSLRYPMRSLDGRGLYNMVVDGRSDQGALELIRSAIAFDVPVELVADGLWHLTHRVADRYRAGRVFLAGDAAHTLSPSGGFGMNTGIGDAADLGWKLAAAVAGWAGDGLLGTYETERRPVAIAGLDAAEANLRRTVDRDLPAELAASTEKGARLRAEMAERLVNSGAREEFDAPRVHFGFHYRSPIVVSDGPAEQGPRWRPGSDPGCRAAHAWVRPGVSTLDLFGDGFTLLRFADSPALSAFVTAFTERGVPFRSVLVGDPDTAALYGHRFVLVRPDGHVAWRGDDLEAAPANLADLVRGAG
The experiment can be described thus: Isothermal titration calorimetry of FAD with FAD-free. The class given is binding. Summed up: as §1

The target in a further experiment is T3, AtmC (Actinomadura melliaura, UniProt Q0H2X3).
T3 sequence (Q0H2X3 1-534): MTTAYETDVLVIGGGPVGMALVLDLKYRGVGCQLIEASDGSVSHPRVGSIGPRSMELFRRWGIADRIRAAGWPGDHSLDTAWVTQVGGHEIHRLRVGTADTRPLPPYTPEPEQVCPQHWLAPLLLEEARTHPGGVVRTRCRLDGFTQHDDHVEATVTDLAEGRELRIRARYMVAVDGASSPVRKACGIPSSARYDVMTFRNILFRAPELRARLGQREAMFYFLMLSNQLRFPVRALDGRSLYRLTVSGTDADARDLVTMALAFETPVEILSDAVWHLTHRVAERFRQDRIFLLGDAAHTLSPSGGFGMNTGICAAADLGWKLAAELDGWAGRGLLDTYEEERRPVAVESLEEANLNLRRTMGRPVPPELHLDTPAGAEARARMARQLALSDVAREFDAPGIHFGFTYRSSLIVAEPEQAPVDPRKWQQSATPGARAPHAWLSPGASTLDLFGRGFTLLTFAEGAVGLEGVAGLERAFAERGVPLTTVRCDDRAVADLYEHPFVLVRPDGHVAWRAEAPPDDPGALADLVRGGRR
The experiment can be described thus: Isothermal titration calorimetry of FAD with FAD-free. The format is binding. The gist of the method:
(§2)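 Recombinant His-tagged protein was expressed in Rosetta 2 (DE3) pLysS E. coli (0.1 mM IPTG, 21°C, ~20 h) and captured on Ni(II) resin. Flavin was stripped on-column with 2 M KBr/2 M urea, then the protein was eluted with 200 mM imidazole and gel-filtered on Superdex-200. Concentration by A280 using theoretical extinction coefficient. FAD titrated by MicroCal ITC, at least triplicate runs. Single-site Kb converted to Kd.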

The target in experiment [1] is T4, RebC (Lentzea aerocolonigenes, UniProt Q8KI25).
T4 sequence (Q8KI25 1-529): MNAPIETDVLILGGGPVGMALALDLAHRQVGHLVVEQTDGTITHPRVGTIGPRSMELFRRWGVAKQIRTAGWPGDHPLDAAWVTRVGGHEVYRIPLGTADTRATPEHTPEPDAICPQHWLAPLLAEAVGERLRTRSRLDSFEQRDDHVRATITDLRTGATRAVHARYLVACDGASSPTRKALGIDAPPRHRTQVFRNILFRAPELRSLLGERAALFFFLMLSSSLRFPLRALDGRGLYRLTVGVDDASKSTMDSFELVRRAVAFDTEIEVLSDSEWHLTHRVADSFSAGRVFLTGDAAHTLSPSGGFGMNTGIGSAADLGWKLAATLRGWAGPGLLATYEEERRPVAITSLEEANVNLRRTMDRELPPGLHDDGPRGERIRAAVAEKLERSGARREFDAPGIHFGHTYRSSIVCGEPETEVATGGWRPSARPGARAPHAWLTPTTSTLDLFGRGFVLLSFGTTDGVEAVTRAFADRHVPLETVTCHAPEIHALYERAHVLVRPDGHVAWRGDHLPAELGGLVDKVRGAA
The description is as above. The class given is binding. The gist of the method:
as §2

Experiment [2] has as its target T4, RebC. The format is binding. Summed up:
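Control ITC on RebC purified by Ni(II) affinity and Superdex-200 without the KBr/urea wash, retaining ~68% bound FAD. It tests fitting of partially occupied protein, since the fitting software assumes no ligand in the cell before the first injection. FAD titrated, at least triplicate runs. Single-site Kb converted to Kd.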

The values that follow come from PMC3437190 (Chemistry & biology, 2012).

Like-named read-outs stand apart in the source and are kept apart here.

Consider `Cc1cc2nc3c(=O)[nH]c(=O)nc-3n(C[C@H](O)[C@H](O)[C@H](O)COP(=O)(O)OP(=O)(O)OC[C@H]3O[C@@H](n4cnc5c(N)ncnc54)[C@H](O)[C@@H]3O)c2cc1C` [FAD], for which, in the experiment on StaC-10x, the “FAD binding weaker than RebC” value was 30 fold.

Consider `Cc1cc2nc3c(=O)[nH]c(=O)nc-3n(C[C@H](O)[C@H](O)[C@H](O)COP(=O)(O)OP(=O)(O)OC[C@H]3O[C@@H](n4cnc5c(N)ncnc54)[C@H](O)[C@@H]3O)c2cc1C` [FAD, flavin adenine dinucleotide], for which the Kd worked out at 15000 nM on StaC; 600 ± 55 nM on RebC-10x; 59000 nM at InkE; 73 ± 28 nM at AtmC; 20 ± 12 nM on RebC [1]; 31 nM at RebC [2].

As a reminder, the Kd is the constant that tells how readily two partners part at equilibrium.
